This note sets out measurements from PubChem BioAssay AID685 (PCMD, 2007).

A short description of the assay: S. cerevisiae growth inhibition, turbidity – wild-type and eIF2Bepsilon R284H mutant, A595, cytotoxicity control for eIF2B function restoration project, primary screen (AID 685).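 Also: 0% = untreated cell controls and 100% = YPD media blanks without cells.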 Particulars: 16 h, stronger effect = higher value, screened at 25 µM (by protocol). Put shortly: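 system = S. cerevisiae wild-type or eIF2Bepsilon-R284H mutant strain | buffer or medium = YPD medium | dosing = one dose, 25 µM compound, 0.2% DMSO | schedule = 16 h at 30 °C | measured by = A595 turbidity | evaluation = growth inhibition (%) versus cell controls and blanks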

[1] abbreviates: S. cerevisiae eIF2Bepsilon-R284H mutant growth.

Among all 30,000 compounds or so, about 80 (0.3%) were called active.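 The calls were made as follows: active = mutant and wild-type yeast strains alike exhibit over 30% growth inhibition; inconclusive = a strain exceeds 50% while the second remains under 30%; inactive = the rest.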 Many of the other results were omitted from the sample, so actives are more common in it than they were.

Regarding `CCc1cc(Br)ccc1NC(=O)C1CCCO1` (stereo unspecified), the growth inhibition was 18.5% under setting [1] and -7.78% (inactive) (S. cerevisiae wild-type growth).
For the compound `Cc1nnc(SCC(=O)NC(=O)NC2CCCC2)n1N`, the growth inhibition is, setting by setting: under setting [1], 17.4%; (S. cerevisiae wild-type growth) 24.3% (inactive).
Taken in the same sequence, the figures for `CCCCN(CC)CCNC(=O)c1[nH]c(C)c(C(C)=O)c1C` were 17.6% and 11.2% (inactive).
With `COc1ccc(CN2CCCCC2C)cc1OC` (stereo unspecified), the growth inhibition was 12.5% under setting [1] and 8.46% (inactive) (S. cerevisiae wild-type growth).
Regarding `CCOC(=O)c1c(NC(=O)CSc2nnc(CNc3ccc(C)cc3C)o2)sc(C)c1C`, the growth inhibition runs as follows: under setting [1], 25.9%; (S. cerevisiae wild-type growth) 25.9% (inactive).
Consider `COc1ccc(S(=O)(=O)NCc2ccc(C(=O)N(C)Cc3ccco3)cc2)cc1`, for which the growth inhibition by setting is: under setting [1], 6.06%; (S. cerevisiae wild-type growth) -4.07% (inactive).
The like results for `CCOc1ccc(S(=O)(=O)NCCSc2ccccc2)cc1` were, in that order, 12.5% and 10% (inactive).
On to `CCOC(=O)N1CCN(C(=O)COc2ccc(Br)cc2)CC1`, for which the growth inhibition was 0% under setting [1] and 10.3% (inactive) (S. cerevisiae wild-type growth).
Consider `C=C(C)CSc1nnc(-c2ccc(C)cc2)n1N`, for which the growth inhibition was 10.3% under setting [1] and -3.2% (inactive) (S. cerevisiae wild-type growth).
In the case of `Cn1c(N)c(C(=O)COC(=O)C23CC4CC(CC(C4)C2)C3)c(=O)n(C)c1=O`, the growth inhibition under setting [1] was found to be 11.6% and the growth inhibition (S. cerevisiae wild-type growth) is 6.55% (inactive).
As to `CCOc1ccc(NC(=O)C2CCCN(C(=O)Nc3ccccc3)C2)cc1` (stereo unspecified), the growth inhibition is, setting by setting: under setting [1], 8.33%; (S. cerevisiae wild-type growth) 16.3% (inactive).
On to `O=C(NCCCCCCNC(=O)NCc1ccco1)NCc1ccco1`, for which the growth inhibition under setting [1] is 24.3% and the growth inhibition (S. cerevisiae wild-type growth) is 17.8% (inactive).
In the case of `CC(C)(C)N1CC(c2nc3ccccc3n2Cc2ccc(F)cc2)CC1=O` (stereo unspecified), the growth inhibition runs as follows: under setting [1], 20%; (S. cerevisiae wild-type growth) 5% (inactive).
For the compound `COC(=O)C1CCN(CC(N)=O)CC1`, the growth inhibition reads like this: under setting [1], 17.5%; (S. cerevisiae wild-type growth) 20.8% (inactive).
Consider `CCN(c1ccccc1)S(=O)(=O)c1ccc(NC(=O)C(C)(C)C)cc1`, for which the growth inhibition runs as follows: under setting [1], 15%; (S. cerevisiae wild-type growth) -4.62% (inactive).
As for `COC(=O)c1ccc(/C=N\n2c(C)nnc2C)cc1`, the growth inhibition by setting is: under setting [1], -3.85%; (S. cerevisiae wild-type growth) -0.22% (inactive).
Taken in the same sequence, the figures for `CCCc1nc(NCc2ccc3c(c2)OCO3)c2nnn(Cc3ccccc3Cl)c2n1` were -4.84% and -14.3% (inactive).
`Cc1nnc(SCC(=O)Nc2ncc3c(n2)CC(C)(C)CC3=O)s1`: the growth inhibition under setting [1] was 10.3% and the growth inhibition (S. cerevisiae wild-type growth) is 35% (inactive).
Consider `CCCOc1ccc(C2NC(=O)NC(c3ccccc3)=C2C(C)=O)cc1OCC` (stereo unspecified), for which the growth inhibition is 7.89% under setting [1] and 4.64% (inactive) (S. cerevisiae wild-type growth).
In the case of `Cc1ccc(N(CC(=O)Nc2cccc(N(C)S(C)(=O)=O)c2)S(C)(=O)=O)cc1`, the growth inhibition under setting [1] turned out to be 16.1% and the growth inhibition (S. cerevisiae wild-type growth) was 8.21% (inactive).
As for `CC(C)(C)NC(=O)CN(Cc1cccs1)C(=O)CNS(=O)(=O)c1ccccc1`, the growth inhibition was 14.1% under setting [1] and 11.6% (inactive) (S. cerevisiae wild-type growth).
As for `CC(C)N(C(=O)COC(=O)c1ccccc1C(=O)N1CCN(c2ccc(F)cc2)CC1)C(C)C`, the growth inhibition is -1.35% under setting [1] and -10% (inactive) (S. cerevisiae wild-type growth).
With `O=C(C1CCC(C(=O)N2CCCC2)CC1)N1CCCC1` (stereo unspecified), the growth inhibition is, setting by setting: under setting [1], -12.9%; (S. cerevisiae wild-type growth) -0.38% (inactive).
In the case of `Cc1cc(NC(=O)CN2CCCC(C)C2)n(-c2nc3ccccc3s2)n1` (stereo unspecified), the growth inhibition is -42.9% under setting [1] and -15.7% (inactive) (S. cerevisiae wild-type growth).
Take `Cc1cc(C)cc(NC(=O)C2CCN(c3nc(C)cc(C)n3)CC2)c1`: the growth inhibition was -2.94% under setting [1] and 5.33% (inactive) (S. cerevisiae wild-type growth).
The like results for `Cc1[nH][nH]c(=O)c1C(c1ccc(-c2ccc(Cl)cc2)o1)c1c(C)[nH][nH]c1=O` were, in that order, 63% and 75.8% (active).
`CCC(O)CNc1nc(-n2nc(C)cc2C)nc2sc3c(c12)CC(C)(C)OC3` (stereo unspecified): the growth inhibition is, setting by setting: under setting [1], -4.55%; (S. cerevisiae wild-type growth) 4.83% (inactive).
Turning to `COCCCNC(=O)COc1cc(C)c(Cl)c(C)c1`, the growth inhibition under setting [1] came to -13.6% and the growth inhibition (S. cerevisiae wild-type growth) is 8.44% (inactive).
The like results for `CCOC(=O)C1C(=O)NCC1c1ccccc1` (stereo unspecified) were, in that order, 22.1% and 11.5% (inactive).
For the compound `Cc1ccc(N2C(=O)CC(Sc3ncn[nH]3)C2=O)cc1` (stereo unspecified), the growth inhibition is 23.8% under setting [1] and 1.62% (inactive) (S. cerevisiae wild-type growth).
The like results for `Cc1cc2nc(C)n(CCCNC(=O)Nc3ccccc3)c2cc1C` were, in that order, -4.76% and 26.8% (inactive).
Take `COc1ccc2oc(C)c(NC(C)=O)c2c1`: the growth inhibition under setting [1] is -6.67% and the growth inhibition (S. cerevisiae wild-type growth) is 17.6% (inactive).
Taken in the same sequence, the figures for `COC(=O)CNC(=O)c1ccccc1F` were 16.3% and 19.7% (inactive).
`Cc1ccccc1-c1nnc(SCC(=O)NCc2ccc3c(c2)OCO3)n1C`: the growth inhibition is 8.14% under setting [1] and 13.1% (inactive) (S. cerevisiae wild-type growth).
As to `CCOC(=O)c1ccc(N2C(=O)CC(Sc3nc(O)c(CC)c(=O)[nH]3)C2=O)cc1` (stereo unspecified), the growth inhibition runs as follows: under setting [1], 0%; (S. cerevisiae wild-type growth) -8% (inactive).
For the compound `CC(=O)OC(C(=O)NC1CCCCC1)c1ccccc1` (stereo unspecified), the growth inhibition runs as follows: under setting [1], 0%; (S. cerevisiae wild-type growth) 11% (inactive).
For the compound `CCOC(=O)c1cc2c(ccn2C)n1CC(=O)N1CCC(C)CC1`, the growth inhibition runs as follows: under setting [1], 4.55%; (S. cerevisiae wild-type growth) -20.7% (inactive).
As to `CCN(CC)C(=O)CSc1ncnc2c1cnn2-c1ccccc1`, the growth inhibition under setting [1] was -12.9% and the growth inhibition (S. cerevisiae wild-type growth) is 1.3% (inactive).
For `COc1ccc(NC(=O)CC2COc3ccccc3O2)c(OC)c1` (stereo unspecified), the growth inhibition is 19.1% under setting [1] and 20% (inactive) (S. cerevisiae wild-type growth).
`Cc1cc(-c2ccccc2)nc(N2CCC(C(=O)NC34CC5CC(CC(C5)C3)C4)CC2)n1`: the growth inhibition is -19.1% under setting [1] and 2.16% (inactive) (S. cerevisiae wild-type growth).
Consider `CN=C1SC(CC(=O)Nc2ccc(C(=O)O)cc2)C(=O)N1C` (stereo unspecified), for which the growth inhibition was 10.3% under setting [1] and 13.1% (inactive) (S. cerevisiae wild-type growth).
For the compound `Cc1ccc(C2C(C#N)C(C#N)N3CCCN23)cc1` (stereo unspecified), the growth inhibition under setting [1] was 13% and the growth inhibition (S. cerevisiae wild-type growth) was -7.5% (inactive).
For the compound `O=C(CCS(=O)(=O)c1cccc2nsnc12)N1CCN(c2ccccc2F)CC1`, the growth inhibition under setting [1] is 12.5% and the growth inhibition (S. cerevisiae wild-type growth) was 11.5% (inactive).
